ChEMBL document CHEMBL1146506, “Sesquiterpene coumarins from Ferula fukanensis and nitric oxide production inhibitory effects” (J Nat Prod, 2004)
Activity calls are given as the source filed them. The rule behind the calls is not given here.

Columns and labels:
[1] = test system: RAW264.7; experiment: Inhibition of LPS and INF-gamma-induced iNOS mRNA expression in mouse RAW264.7 cells by RT-PCR analysis; type: functional, cell-based
Summary of the method: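 Cells at 1.2 × 10^6 cells/mL, preincubated 2 h at 37 °C, then test compound added with LPS (100 ng/mL) and IFN-γ (0.33 ng/mL) for about 8 h. Total RNA (250 ng) reverse-transcribed with oligo(dT) primer. iNOS and GAPDH amplified with specific primers for 25 cycles (94 °C 1 min, 60 °C 1 min, 72 °C 1.5 min).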

[2] = test system: RAW264.7; experiment: Inhibition of LPS and INF-gamma-induced NO production in mouse RAW264.7 cells; type: functional, cell-based
Summary of the method: (§1)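 Cells seeded at 1.2 × 10^6 cells/mL, preincubated 2 h at 37 °C. Test compound added together with E. coli LPS (100 ng/mL) and recombinant mouse IFN-γ (0.33 ng/mL), then incubated at 37 °C, usually 16 h. Nitrite in chilled culture supernatant measured with Griess reagent (1% sulfanilamide in 5% H3PO4, 0.1% naphthylethylenediamine) against NaNO2 standards, read at 550 nm minus 630 nm background.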

[3] = test system: RAW264.7; experiment: Inhibition of LPS and INF-gamma-induced NO production in mouse RAW264.7 cells at 10 ug/mL; type: functional, cell-based; summary of the method: as §1
[4] = test system: RAW264.7; experiment: Cytotoxicity against mouse RAW264.7 cells at 10 ug/mL; type: cell-based
Summary of the method: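 MTT assay. Compound given at 0.3–10 µg/mL during LPS/IFN-γ treatment for 24 h.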

Row | SMILES | Activity [1] | IC50 [2] [µM] | Activity [3] | Activity [4]
1 | CC(C)=CC(=O)/C=C(/C)CCC[C@@]1(C)Oc2c(c(=O)oc3cc(O)ccc23)[C@H]1C (relative stereo) [FUKANEFUROMARIN D] | Dose-dependent effect | 8.9 |  | 
2 | CC(C)=CC(=O)/C=C(\C)CCC[C@@]1(C)Oc2c(c(=O)oc3cc(O)ccc23)[C@H]1C (relative stereo) [FUKANEFUROMARIN B] |  | 16.2 |  | 
3 | CC(C)=CC(=O)/C=C(\C)CCC[C@@]1(C)Oc2c(c(=O)oc3cc(O)ccc23)[C@@H]1C (relative stereo) [FUKANEFUROMARIN A] |  | 13 |  | 
4 | CC(C)=CCC/C(C)=C/CC[C@@]1(C)Oc2c(c(=O)oc3cc(O)ccc23)[C@@H]1C |  |  | inactive | Non-toxic
5 | CC(C)=CC(=O)C/C(C)=C/CC[C@@]1(C)Oc2c(c(=O)oc3cc(O)ccc23)[C@H]1C (relative stereo) |  | 31.2 |  | 
6 | CC(C)=CC(=O)/C=C(/C)CCC[C@@]1(C)Oc2c(c(=O)oc3cc(O)ccc23)[C@@H]1C (relative stereo) [FUKANEFUROMARIN C] | Dose-dependent effect | 11.1 |  | 
7 | CC(C)=CCC/C(C)=C/CC[C@@]1(C)Oc2c(c(=O)oc3cc(O)ccc23)[C@H]1C |  |  | inactive | Non-toxic
8 | CC(C)=CC(=O)C/C(C)=C/CC[C@@]1(C)Oc2c(c(=O)oc3cc(O)ccc23)[C@@H]1C |  | 24.6 |  | 
